Screening results deposited in PubChem by several laboratories.
E coli WT exp: growth inhibitors of E. coli BW25113 wild type | OD600 absorbance | growth inhibition, % at 100 µM | actives 0.15% (n = 98,000) | AID 710;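 active means growth inhibition above about 50% at one test dose, limit read from the data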;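 further: growth measured after 20 h incubation at 37 °C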
HePTP inh: blocks human HePTP tyrosine phosphatase; P35236; recombinant HePTP phosphatase activity, OD absorbance; inhibition, % at 20 µM; actives 0.64% (n = 110,000); AID 521; in the data active means inhibition above about 50%
Target sequence (P35236 whole entry, looked up): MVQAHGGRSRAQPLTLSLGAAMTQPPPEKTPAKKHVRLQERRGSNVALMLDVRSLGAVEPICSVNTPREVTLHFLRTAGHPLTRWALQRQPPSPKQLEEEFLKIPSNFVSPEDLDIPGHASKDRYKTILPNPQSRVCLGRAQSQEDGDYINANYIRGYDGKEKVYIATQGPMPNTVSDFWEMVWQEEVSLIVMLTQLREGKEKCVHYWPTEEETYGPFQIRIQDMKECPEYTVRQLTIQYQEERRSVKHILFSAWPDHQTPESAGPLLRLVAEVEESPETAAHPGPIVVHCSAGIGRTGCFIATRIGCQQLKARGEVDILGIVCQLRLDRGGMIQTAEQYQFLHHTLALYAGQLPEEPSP
PLAP activator: activates human placental alkaline phosphatase; AID 696; actives 1.2% (n = 96,000); activation fold at 20 µM; purified PLAP enzyme, luminescent substrate read-out; hits give high values; P05187; in the data active means activation fold above about 2
PostGolgi yeast: growth inhibition of a yeast mutant, post-Golgi transport screen; inhibition, % at 10 µM; post-Golgi transport phenotypic cell assay; actives 0.9% (n = 98,000);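 further: yeast cells grown in 1536-well plates; yeast grown about 18 h at 30C before absorbance read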
PostGolgi ctrl: growth of the yeast control strain, post-Golgi counter-screen; efflux-deficient yeast background strain, growth absorbance A615, 16 h; inhibition, % at 10 µM; actives 5% (n = 98,000)
tolC growth inh: E. coli tolC mutant growth inhibition. E. coli BW25113 tolC mutant growth, OD615. growth inhibition, % at 10 µM (by protocol). actives 2.2% (n = 65,000);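 active means growth inhibition at or above a cutoff equal to the mean over every tested compound plus 3 SD, cut at about 60% in these data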;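 further: growth measured after 20 h incubation at 37 °C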
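Test system: tolC-deleted E. coli BW25113 | Medium: LB with kanamycin 50 µg/mL | Compound dosing: Single concentration, 10 µM final per compound | Schedule: 37 °C, 20 h exposure | Measured by: OD at 615 nm | Evaluation: Percent growth inhibition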
Hits are given with their value; - = inactive; . = not tested or not shown; ! = not active in a repeat. Only some compounds are listed: those with a hit (about 5.5% of all), similar ones and a draw of the others. Unless noted, no stated cut-off is given here; in the data, active means inhibition above about 30%; inactive means the rest.

SMILES | E coli WT exp | HePTP inh | PLAP activator | PostGolgi yeast | PostGolgi ctrl | tolC growth inh
CC(C)Cn1c(=O)c(C(=O)Nc2cnccn2)c(O)c2ccccc21 | - | - | - | - | 39 | 100
Cc1ccc(SCCNS(=O)(=O)c2ccc(C)cc2)cc1 | . | - | . | . | . | .
FC(F)(F)c1ccc2nnc(-c3cccc(OCc4ccccc4)c3)n2c1 | . | 101 | . | . | . | .
C=CCn1c(=O)c(C(=O)Nc2ccccc2)c(O)c2ccccc21 | . | - | . | . | . | .
O=C(Nc1cccc(F)c1)N(Cc1ccc(Cl)cc1)CC(O)C(F)(F)F (stereo not given) | - | . | - | - | 58 | .
Cc1ccc(C(=O)N/C(=C\c2cccc(Oc3ccccc3)c2)C(=O)NCCCn2ccnc2)cc1 | . | - | . | . | . | .
O=C(c1ccc2c(=O)n(C3CCCC3)c(=S)[nH]c2c1)N1CCc2ccccc21 | - | . | - | 67 | 99 | .
CCOc1ccc(S(=O)(=O)Nc2cc(Cl)ccc2O)cc1 | - | - | - | - | - | 67
COc1ccc(Br)cc1/C=C\C(=O)Nc1ccc([N+](=O)[O-])cc1OC | . | - | . | . | . | .
CCOC(=O)c1ccc(NC(=S)NC(=O)/C=C/c2ccccc2)cc1 | . | - | . | . | . | .
CCOC(=O)c1ccc(NC(=O)CC2COc3ccccc3O2)cc1 (stereo not given) | - | - | - | - | 32 | -
CCOc1ccc(Cl)cc1/C=N/O | - | - | - | - | - | -
Cc1onc(-c2ccccc2Cl)c1C(=O)N1CCc2ccccc21 | - | - | - | - | 34 | -
COc1ccc(C2(O)CCN(CC(=O)Nc3nccs3)CC2)c(OC)c1 | - | - | 2.4 | - | - | -
Cc1oc2c(CN3CCOCC3)c(O)ccc2c(=O)c1-c1ccc(Br)cc1 | - | - | - | - | - | 99
O=C(N/N=C/c1cccc(Cl)c1Cl)Nc1ccccc1 | - | . | . | - | 36 | .
CCOC(=O)c1ccc(N2NC(=O)/C(=C/c3ccccc3)C2=O)cc1 | . | - | . | . | . | .
COc1cc(NC(=O)c2ccc3c(c2)C(=O)N(C2CCCCC2)C3=O)c(C(=O)O)cc1OC | . | 102.8 | . | . | . | .
Cc1cc(C)c(C)c(S(=O)(=O)NCc2ccco2)c1C | - | - | - | - | 34 | -
Clc1ccc(-c2n[nH]c3c2CCC3)cc1Cl | - | . | - | 101 | 69 | .
COc1ccc(/C=C2/Sc3ccccc3C2=O)cc1Br | . | - | . | . | . | .
COc1ccc(-n2c(COc3ccc4ccccc4c3)nnc2SCC(=O)NCc2ccco2)cc1 | - | . | 2 | - | - | .
Fc1ccc(NC(=S)Nc2ccccn2)cc1 | . | - | . | . | . | .
CCOC(=O)c1ccc(N2NC(=O)/C(=C/c3cc(OC)c(OC)cc3Br)C2=O)cc1 | . | - | . | . | . | .
Cc1ccc2c(CC(=O)NC3=NCCS3)coc2c1 | - | - | - | - | 33 | -
SMILES | E coli WT exp | HePTP inh | PLAP activator | PostGolgi yeast | PostGolgi ctrl | tolC growth inh
Fc1ccc(C(c2ccc(F)cc2)N2CCN(C/C=C/c3ccccc3)CC2)cc1 | . | - | . | . | . | 76.1
Clc1ccc(CN2C3=NCCN3c3ccccc32)cc1Cl | - | - | - | - | - | -
CCCn1c(N2CCC(Cc3ccccc3)CC2)nc2c1c(=O)[nH]c(=O)n2C | - | - | - | - | 52 | -
Cc1cc(N)n2ncc(-c3cccc(Br)c3)c2n1 | - | - | - | - | 33 | -
O=C(Nc1ccccc1)N(Cc1ccccc1)CC(O)C(F)(F)F (stereo not given) | - | . | - | - | - | .
O=C(N/N=C\c1ccc([N+](=O)[O-])o1)c1nc(-c2ccccc2)cc(-c2ccccc2)n1 | . | 51 | . | . | . | .
CSc1nc2ccc(NS(=O)(=O)c3ccc(Cl)s3)cc2s1 | - | - | - | - | 40 | 99
Cc1ccc(S(=O)(=O)N2CCN(C(=O)N3CCOCC3)C2C(C)C)cc1 (stereo not given) | - | - | - | - | 35 | -
COc1ccccc1CC(=O)NCc1ccccn1 | . | - | . | . | . | .
CC1CC(=O)C2=C(C1)Nc1ncnn1C2c1ccccc1 (stereo not given) | - | - | - | - | 47.9 | -
CCOc1ccc(C(=O)Nc2cccc(S(N)(=O)=O)c2)cc1Br | . | 102.7 | . | . | . | .
CC(=O)c1sc(NC(=O)C2COc3ccccc3O2)nc1C (stereo not given) | - | - | . | - | - | -
c1ccc2c(c1)nnn2-c1ncnc2sc3c(c12)CCCC3 | - | - | - | - | - | -
O=C(N/N=C/c1ccccc1F)c1csc2c1CCCC2 | - | . | - | - | - | .
O=C(Nc1nc(-c2cccs2)cs1)c1cccc(S(=O)(=O)N2CCCCCC2)c1 | - | - | - | - | - | -
NC(=S)Nc1cccc2cccnc12 | - | . | - | - | 35 | .
Cc1cccc(NC(=O)c2ccc(NS(=O)(=O)c3c(C)noc3C)cc2)c1 | - | - | - | - | - | -
CC(=O)OCC(=O)NCc1ccc2c(c1)OCO2 | - | - | - | - | 30.5 | -
O=C(Nc1nccs1)c1ccc(S(=O)(=O)NCc2cccs2)cc1 | - | - | - | - | - | -
Clc1ccc2ncc(-c3nnnn3-c3ccccc3)c(-c3ccccc3)c2c1 | - | . | - | - | 36 | .
CCOC(=O)Cn1c(=O)n(C2CCCC2)c(=O)c2ccccc21 | - | - | - | - | - | -
O=C(Nc1cc([N+](=O)[O-])ccc1F)c1ccccc1Br | . | - | . | . | . | .
O=[N+]([O-])c1cc(-c2nnc(C34CC5CC(CC(C5)C3)C4)o2)cc([N+](=O)[O-])c1 | - | . | - | - | 47 | .
CCC(c1nnc(SCC(=O)Nc2ccc(C(=O)Nc3ccccc3OC)cc2)o1)N(C)C (stereo not given) | - | - | 2.3 | - | - | -
O=C(c1ccco1)N(Cc1ccccc1)c1cccc([N+](=O)[O-])c1 | . | - | . | . | . | .
SMILES | E coli WT exp | HePTP inh | PLAP activator | PostGolgi yeast | PostGolgi ctrl | tolC growth inh
N#Cc1c(N)nc(SCc2ccncc2)c(C#N)c1-c1cccs1 | - | - | - | - | 49 | -
CCOC(=O)N1CCC(N(CCOC)C(=O)Nc2ccc(Cl)c(Cl)c2)CC1 | - | - | - | - | 64 | -
O=C(c1ccc(Cl)cc1Cl)N1CCC(c2nc3c(nnn3Cc3ccco3)c(=O)[nH]2)CC1 | - | - | - | 30 | - | -
Cc1cc(C)c(S(=O)(=O)N2CCC(C(=O)NCc3ccc(Cl)cc3Cl)CC2)c(C)c1 | - | . | 2.4 | 100 | 89 | .
Cc1cc(C)n(-c2nc3ccccc3n3cnnc23)n1 | - | - | - | - | - | -
O=C(NC1CCCCCC1)c1c(O)c2ccccc2[nH]c1=O | - | - | - | - | - | -
N#CC(c1nc2ccccc2nc1N1CCCCC1)S(=O)(=O)c1ccc(Cl)cc1 (stereo not given) | . | - | - | . | . | 89
COc1cc(/C=N/NC(=O)COc2ccccc2C)c(Br)c(Br)c1O | . | - | . | . | . | .
O=C(CC1N=C2c3ccccc3N=C(SCc3ccc(Cl)cc3)N2C1=O)NCc1ccco1 (stereo not given) | - | - | - | - | 37 | -
COC1=CC(CC(=O)c2ccc(OC)cc2)C(C(=O)c2ccccc2Cl)C=C1OC (stereo not given) | . | 95 | . | . | . | .
O=C(CC(=O)NC1CCCCC1)N/N=C/c1ccccc1OCc1ccccc1 | . | - | . | . | . | .
Cc1cc(=O)oc2cc(OCc3ccc(Cl)cc3Cl)ccc12 | . | - | . | . | . | .
